Assay results as given in ChEMBL document CHEMBL4673340 (J Med Chem, 2020).
Active and inactive are the calls of the source. The calls are words filed in the database; no cut-off is given here.

Key:
[1] = Tmax in Sprague-Dawley rat at 5 mg/kg, po by LC-MS/MS analysis; conditions: in vivo
[2] = Clearance in ICR mouse at 1 mg/kg, iv by LC-MS/MS analysis; assay type: ADME, organism-based; conditions: in vivo
How it was run: (§1)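 Male/female unspecified ICR mice, n=3 per route. Intravenous 1 mg/kg in 5% DMA in water; oral 10 mg/kg in 0.5% MC. Plasma is processed by protein precipitation and analysed by LC–MS/MS using an acetonitrile/0.1% formic acid gradient. Values are means of the three animals.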

[3] = target: Poly [ADP-ribose] polymerase 2 (Homo sapiens, UniProt Q9UGN5); assay: Inhibition of PARP-2 (unknown origin) pre-incubated for 30 mins before addition of activated DNA and NAD by chemiluminescent assay
Cytochrome P450 2D6 = Cytochrome P450 2D6 (Homo sapiens, UniProt P10635); assay: Inhibition of CYP2D6 (unknown origin); assay type: ADME
Cytochrome P450 2C8 = Cytochrome P450 2C8 (Homo sapiens, UniProt P10632); assay: Inhibition of CYP2C8 (unknown origin); assay type: ADME
[4] = Toxicity in BALB/c nude mouse xenografted with human MDA-MB-436 cells assessed as effect on animal mortality at 1.6 to […], po BID for 28 days followed by treatment was interruption and monitored for additional 2 months; assay type: organism-based; conditions: in vivo, dose 1.6-3.1 mg/kg, time 28 day
[5] = Oral bioavailability in ICR mouse at 10 mg/kg by LC-MS/MS analysis; assay type: ADME, organism-based; conditions: in vivo
How it was run: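 Three ICR mice per arm. iv dose 1 mg/kg in 5% DMA in water; oral dose 10 mg/kg in 0.5% MC. Plasma was processed by protein precipitation, diluted with water and quantified by LC-MS/MS (C18 column, acetonitrile/0.1% formic acid gradient). Values are means of three animals.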

[6] = Ratio of drug level in brain to plasma of C57BL/6 mouse brain at 10 mg/kg, po after 2 hrs; assay type: ADME, organism-based
How it was run: (§2)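 C57BL/6 mice were given 10 mg/kg po in 0.5% MC and sampled at 1, 2 and 4 h. Brain was homogenized in 3 volumes of saline, and brain and plasma were protein-precipitated with acetonitrile, then measured by LC-MS/MS. Brain (ng/g) was expressed as a percentage of plasma (ng/mL). Values are means of three mice.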

[7] = AUC (0 to infinity) in Beagle dog at 1 mg/kg, iv by LC-MS/MS analysis; assay type: ADME, organism-based, Canis lupus familiaris; design: time infinity, route intravenous, dose 1 mg/kg; conditions: in vivo
How it was run: (§3)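 Three Beagle dogs; iv dose 1 mg/kg in 25% DMA in water; oral dose 2 mg/kg in 0.5% CMC-Na. Plasma drug concentrations are measured by LC–MS/MS. Values are the mean of three dogs.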

[8] = target: Broad substrate specificity ATP-binding cassette transporter ABCG2 (Homo sapiens, UniProt Q9UNQ0); assay: Inhibition of BCRP (unknown origin) up to 30 uM
BCRP = BCRP (Homo sapiens, UniProt Q9UNQ0); assay: Inhibition of BCRP (unknown origin) at 30 uM; conditions: not told
[9] = Half life in Beagle dog at 1 mg/kg, iv by LC-MS/MS analysis; assay type: ADME, organism-based, Canis lupus familiaris; conditions: in vivo
How it was run: as §3

[10] = Tmax in Beagle dog at 2 mg/kg, po by LC-MS/MS analysis; assay type: ADME, organism-based, Canis lupus familiaris; conditions: in vivo
How it was run: (§4)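 Beagle dogs, three per group. iv 1 mg/kg in 25% DMA in water; oral 2 mg/kg. Values are means of three dogs.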

[11] = AUC (0 to infinity) in ICR mouse at 10 mg/kg, po by LC-MS/MS analysis; assay type: ADME, organism-based; design: time infinity, route oral, dose 10 mg/kg; conditions: in vivo
How it was run: as §1

[12] = Unbound fraction in mouse plasma; assay type: ADME, cell-free
[13] = Unbound fraction in rat plasma; assay type: ADME, cell-free
[14] = AUC (0 to infinity) in Sprague-Dawley rat at 2 mg/kg, iv by LC-MS/MS analysis; assay type: ADME, organism-based; design: time infinity, route intravenous, dose 2 mg/kg; conditions: in vivo
How it was run: (§5)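 Sprague-Dawley rats (n=3) get 2 mg/kg iv formulated in 38% DMA in water. Plasma is protein-precipitated and quantified by LC–MS/MS (C18, acetonitrile/0.1% formic acid gradient). Parameters are means of the three rats.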

[15] = target: Solute carrier family 22 member 6 (Homo sapiens, UniProt Q4U2R8); assay: Inhibition of OAT1 (unknown origin)
NCI-H209 [16] = assay: Potentiation of TMZ-induced antitumor activity against human NCI-H209 cells xenografted in BALB/c nude mouse assessed as PR rate at […], po BID for 28 days and co-treated with 50 mg/kg, po QD TMZ for 5 consecutive days at start of study and again 14 days later; assay type: functional; conditions: time 28 day
[17] = Clearance in rat liver microsomes; assay type: ADME, Microsome
[18] = Drug level in C57BL/6 mouse brain at 10 mg/kg, po after 4 hrs; assay type: ADME, organism-based; conditions: read-out: Drug uptake
How it was run: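 C57BL/6 mice (n=3) dosed orally at 10 mg/kg in 0.5% MC. Plasma and brain are sampled at 1, 2 and 4 h. Brain is homogenized in 3 volumes of saline, then acetonitrile protein precipitation; plasma is likewise precipitated. Both are analysed by LC–MS/MS and reported as means.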

[19] = Volume of distribution at steady state in Beagle dog at 1 mg/kg, iv by LC-MS/MS analysis; assay type: ADME, organism-based, Canis lupus familiaris; conditions: in vivo, read-out: Vdss
How it was run: as §4

[20] = Toxicity in BALB/c nude mouse xenografted with human NCI-H209 cells assessed as induction of body weight loss at […], po BID for 28 days and co-treated with 50 mg/kg, po QD TMZ for 5 consecutive days at start of study and again 14 days later relative to TMZ alone; assay type: organism-based; conditions: in vivo, dose 0.75 mg/kg, time 28 day
Cytochrome P450 2C19 = Cytochrome P450 2C19 (Homo sapiens, UniProt P33261); assay: Inhibition of CYP2C19 (unknown origin); assay type: ADME
[21] = Half life in Sprague-Dawley rat at 2 mg/kg, iv by LC-MS/MS analysis; assay type: ADME, organism-based; conditions: in vivo
How it was run: as §5

[22] = AUC (0 to infinity) in ICR mouse at 1 mg/kg, iv by LC-MS/MS analysis; assay type: ADME, organism-based; design: route intravenous, time infinity, dose 1 mg/kg; conditions: in vivo
How it was run: as §1

hERG (KCNH2) = hERG (KCNH2) (Homo sapiens, UniProt Q12809); assay: Inhibition of human ERG activity at 20 uM by functional cellular assay
NCI-H209 [23] = assay: Potentiation of TMZ-induced antitumor activity against human NCI-H209 cells xenografted in BALB/c nude mouse assessed as tumor relapse rate at […], po BID for 28 days and co-treated with 50 mg/kg, po QD TMZ for 5 consecutive days at start of study and again 14 days later and measured after 68 days; assay type: functional, organism-based; conditions: time 28.0 day
[24] = target: Solute carrier organic anion transporter family member 1B1 (Homo sapiens, UniProt Q9Y6L6); assay: Inhibition of OATP1B1 (unknown origin)
[25] = Clearance in human liver microsomes; assay type: ADME, Microsome
[26] = Unbound fraction in human plasma; assay type: ADME, cell-free
[27] = Ratio of drug level in brain to plasma of C57BL/6 mouse brain at 10 mg/kg, po after 1 hrs; assay type: ADME, organism-based
How it was run: as §2

[28] = Half life in ICR mouse at 1 mg/kg, iv by LC-MS/MS analysis; assay type: ADME, organism-based; conditions: in vivo
How it was run: as §1

[29] = Unbound fraction in dog plasma; assay type: ADME, cell-free, Canis lupus familiaris
[30] = Half life in Sprague-Dawley rat at 5 mg/kg, po by LC-MS/MS analysis; conditions: in vivo

Solute carrier family 22 member 6, sequence (Q4U2R8 whole entry): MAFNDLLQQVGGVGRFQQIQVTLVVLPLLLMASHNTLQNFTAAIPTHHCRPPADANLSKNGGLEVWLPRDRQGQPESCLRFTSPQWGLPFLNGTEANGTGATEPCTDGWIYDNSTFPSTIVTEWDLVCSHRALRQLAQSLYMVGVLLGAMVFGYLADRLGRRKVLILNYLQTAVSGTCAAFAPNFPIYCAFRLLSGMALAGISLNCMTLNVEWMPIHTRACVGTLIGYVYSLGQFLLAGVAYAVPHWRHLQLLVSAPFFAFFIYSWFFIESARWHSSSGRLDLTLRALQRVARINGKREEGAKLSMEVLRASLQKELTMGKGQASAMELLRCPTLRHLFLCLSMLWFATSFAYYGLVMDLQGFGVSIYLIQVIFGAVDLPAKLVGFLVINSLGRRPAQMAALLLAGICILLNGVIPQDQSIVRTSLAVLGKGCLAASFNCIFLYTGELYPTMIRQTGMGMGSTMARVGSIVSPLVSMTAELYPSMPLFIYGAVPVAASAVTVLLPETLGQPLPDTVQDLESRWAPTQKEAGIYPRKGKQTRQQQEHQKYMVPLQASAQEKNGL
Cytochrome P450 2C19, sequence (P33261 whole entry): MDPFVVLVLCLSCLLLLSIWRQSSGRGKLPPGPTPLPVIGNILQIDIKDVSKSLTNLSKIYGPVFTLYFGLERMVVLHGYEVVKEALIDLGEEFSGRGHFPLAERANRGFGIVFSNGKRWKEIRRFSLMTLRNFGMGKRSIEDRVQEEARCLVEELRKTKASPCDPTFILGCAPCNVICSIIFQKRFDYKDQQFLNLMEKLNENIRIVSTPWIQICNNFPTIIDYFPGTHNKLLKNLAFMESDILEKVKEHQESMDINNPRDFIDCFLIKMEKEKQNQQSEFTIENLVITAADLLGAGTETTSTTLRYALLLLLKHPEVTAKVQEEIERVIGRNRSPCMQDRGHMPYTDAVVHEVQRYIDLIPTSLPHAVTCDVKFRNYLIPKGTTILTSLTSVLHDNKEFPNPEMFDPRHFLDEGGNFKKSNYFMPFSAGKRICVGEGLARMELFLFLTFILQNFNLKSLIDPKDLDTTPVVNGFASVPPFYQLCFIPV
hERG (KCNH2), sequence (Q12809 whole entry): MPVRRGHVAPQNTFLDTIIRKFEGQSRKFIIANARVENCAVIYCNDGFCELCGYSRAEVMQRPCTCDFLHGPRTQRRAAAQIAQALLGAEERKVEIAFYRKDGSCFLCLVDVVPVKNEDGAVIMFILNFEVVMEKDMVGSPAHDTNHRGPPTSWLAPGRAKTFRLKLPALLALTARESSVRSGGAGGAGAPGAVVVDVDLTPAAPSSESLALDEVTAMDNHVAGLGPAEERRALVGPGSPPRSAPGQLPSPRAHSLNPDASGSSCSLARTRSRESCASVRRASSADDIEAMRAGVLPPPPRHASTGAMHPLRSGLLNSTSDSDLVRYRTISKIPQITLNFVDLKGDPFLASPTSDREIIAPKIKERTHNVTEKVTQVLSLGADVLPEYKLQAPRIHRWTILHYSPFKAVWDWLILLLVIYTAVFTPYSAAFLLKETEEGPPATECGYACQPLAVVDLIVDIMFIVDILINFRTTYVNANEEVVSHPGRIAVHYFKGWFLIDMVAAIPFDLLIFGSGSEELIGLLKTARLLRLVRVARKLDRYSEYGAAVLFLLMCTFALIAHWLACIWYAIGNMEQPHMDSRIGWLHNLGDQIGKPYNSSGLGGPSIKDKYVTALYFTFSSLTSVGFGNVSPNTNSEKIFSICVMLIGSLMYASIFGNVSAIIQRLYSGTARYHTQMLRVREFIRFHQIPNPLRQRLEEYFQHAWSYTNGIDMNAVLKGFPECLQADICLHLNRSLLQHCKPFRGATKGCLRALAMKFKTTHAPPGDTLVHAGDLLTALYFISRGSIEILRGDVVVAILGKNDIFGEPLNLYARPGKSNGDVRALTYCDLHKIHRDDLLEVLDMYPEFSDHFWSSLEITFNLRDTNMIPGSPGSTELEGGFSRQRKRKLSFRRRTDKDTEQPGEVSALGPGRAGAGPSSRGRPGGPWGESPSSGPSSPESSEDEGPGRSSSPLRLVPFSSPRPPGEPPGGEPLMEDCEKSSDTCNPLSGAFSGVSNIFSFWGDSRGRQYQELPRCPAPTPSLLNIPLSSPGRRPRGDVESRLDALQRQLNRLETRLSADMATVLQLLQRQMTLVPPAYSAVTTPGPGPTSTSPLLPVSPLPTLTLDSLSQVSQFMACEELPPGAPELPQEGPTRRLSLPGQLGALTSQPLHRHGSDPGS
Cytochrome P450 2C8, sequence (P10632 whole entry): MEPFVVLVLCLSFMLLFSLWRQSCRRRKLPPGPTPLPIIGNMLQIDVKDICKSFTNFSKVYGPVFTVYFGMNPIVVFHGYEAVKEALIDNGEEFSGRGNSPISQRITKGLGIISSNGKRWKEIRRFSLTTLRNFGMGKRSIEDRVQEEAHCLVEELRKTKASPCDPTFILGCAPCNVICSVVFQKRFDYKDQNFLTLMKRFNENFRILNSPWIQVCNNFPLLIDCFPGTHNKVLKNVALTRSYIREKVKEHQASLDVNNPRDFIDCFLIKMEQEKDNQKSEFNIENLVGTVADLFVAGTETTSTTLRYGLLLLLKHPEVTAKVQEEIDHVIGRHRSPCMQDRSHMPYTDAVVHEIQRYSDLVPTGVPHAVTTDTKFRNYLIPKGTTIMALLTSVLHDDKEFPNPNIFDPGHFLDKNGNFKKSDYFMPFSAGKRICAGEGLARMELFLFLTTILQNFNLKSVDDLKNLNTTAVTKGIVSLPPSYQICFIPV
BCRP, sequence (Q9UNQ0 whole entry): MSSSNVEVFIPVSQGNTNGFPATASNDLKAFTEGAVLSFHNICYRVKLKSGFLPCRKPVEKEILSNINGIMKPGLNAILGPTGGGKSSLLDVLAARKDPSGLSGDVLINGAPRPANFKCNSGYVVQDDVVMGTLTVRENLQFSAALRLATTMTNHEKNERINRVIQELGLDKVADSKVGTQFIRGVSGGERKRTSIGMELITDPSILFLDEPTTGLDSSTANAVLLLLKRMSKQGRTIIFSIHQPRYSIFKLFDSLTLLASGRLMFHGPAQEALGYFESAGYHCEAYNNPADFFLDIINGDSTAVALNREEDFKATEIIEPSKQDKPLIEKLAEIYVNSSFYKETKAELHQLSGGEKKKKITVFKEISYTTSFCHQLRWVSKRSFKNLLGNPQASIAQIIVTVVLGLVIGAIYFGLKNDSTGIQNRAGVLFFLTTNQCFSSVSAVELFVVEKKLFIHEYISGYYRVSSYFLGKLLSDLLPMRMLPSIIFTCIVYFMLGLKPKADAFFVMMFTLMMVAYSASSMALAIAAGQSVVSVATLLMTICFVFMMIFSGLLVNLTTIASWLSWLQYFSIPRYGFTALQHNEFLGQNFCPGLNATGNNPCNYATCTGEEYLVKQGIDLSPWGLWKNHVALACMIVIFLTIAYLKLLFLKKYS
Broad substrate specificity ATP-binding cassette transporter ABCG2, sequence (Q9UNQ0 whole entry): as above
Solute carrier organic anion transporter family member 1B1, sequence (Q9Y6L6 whole entry): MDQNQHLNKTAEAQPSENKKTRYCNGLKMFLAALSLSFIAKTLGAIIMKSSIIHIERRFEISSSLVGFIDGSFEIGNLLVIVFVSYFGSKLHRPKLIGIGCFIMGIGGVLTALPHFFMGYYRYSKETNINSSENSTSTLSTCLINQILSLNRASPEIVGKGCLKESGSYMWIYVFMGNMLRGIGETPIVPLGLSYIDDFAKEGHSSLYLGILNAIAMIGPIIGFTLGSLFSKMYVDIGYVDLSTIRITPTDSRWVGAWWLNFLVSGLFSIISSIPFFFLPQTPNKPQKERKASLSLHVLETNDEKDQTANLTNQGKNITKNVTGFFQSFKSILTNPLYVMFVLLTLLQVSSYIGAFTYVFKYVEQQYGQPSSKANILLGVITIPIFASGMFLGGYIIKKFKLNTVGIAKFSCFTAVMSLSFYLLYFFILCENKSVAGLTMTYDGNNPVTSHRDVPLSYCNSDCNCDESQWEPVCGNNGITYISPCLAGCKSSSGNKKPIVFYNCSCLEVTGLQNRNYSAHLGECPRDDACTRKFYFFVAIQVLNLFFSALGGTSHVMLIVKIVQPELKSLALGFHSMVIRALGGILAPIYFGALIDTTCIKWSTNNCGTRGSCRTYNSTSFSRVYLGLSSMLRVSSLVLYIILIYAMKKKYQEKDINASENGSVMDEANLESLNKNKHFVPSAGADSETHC
Cytochrome P450 2D6, sequence (P10635 whole entry): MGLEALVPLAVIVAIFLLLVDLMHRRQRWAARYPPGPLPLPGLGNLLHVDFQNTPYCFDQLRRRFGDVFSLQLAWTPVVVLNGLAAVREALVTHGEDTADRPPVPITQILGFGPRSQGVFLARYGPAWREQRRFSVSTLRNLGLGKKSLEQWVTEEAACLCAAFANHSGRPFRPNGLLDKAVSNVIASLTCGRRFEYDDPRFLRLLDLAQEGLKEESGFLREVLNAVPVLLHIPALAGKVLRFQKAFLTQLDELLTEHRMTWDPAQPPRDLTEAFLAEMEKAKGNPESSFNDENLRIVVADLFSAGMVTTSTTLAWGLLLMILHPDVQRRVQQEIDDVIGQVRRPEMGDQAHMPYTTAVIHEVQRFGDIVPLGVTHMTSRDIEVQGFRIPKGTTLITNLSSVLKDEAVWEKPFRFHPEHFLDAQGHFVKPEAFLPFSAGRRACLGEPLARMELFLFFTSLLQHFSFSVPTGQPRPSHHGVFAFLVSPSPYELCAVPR

C[C@]12CCCN1CC1=NNC(=O)c3cc(F)cc4[nH]c2c1c34 [PAMIPARIB]
Tmax [1]: 1 h | CL [2]: 29.9 mL/min/kg | IC50 [3]: 0.0009 µM | IC50 (Cytochrome P450 2D6): > 10 µM | IC50 (Cytochrome P450 2C8): > 10 µM | Activity [4]: Non-Toxic | F [5]: 98.7% | BPR [6]: 18.9% | AUC(0-inf) [7]: 1080 ng·h/mL | inhibition (INH) [8]: Not Active | inhibition at 30 µM (BCRP): 43% | half-life [9]: 2.07 h | Tmax [10]: 0.417 h | AUC [11]: 5521 ng·h/mL | fraction unbound [12]: 0.15 | fraction unbound [13]: 0.151 | AUC(0-inf) [14]: 1480 ng·h/mL | IC50 [15]: 47.8 µM | Activity (NCI-H209 [16]): 50% | microsomal CLint [17]: 7.2 µL/min/mg | concentration at 4 h [18]: 135 ng/g | Vd [19]: 2.09 L/kg | Activity [20]: Non-Toxic | IC50 (Cytochrome P450 2C19): > 10 µM | half-life [21]: 5.3 h | AUC [22]: 1757 ng·h/mL | inhibition at 20 µM (hERG (KCNH2)): 51% | Activity (NCI-H209 [23]): Active | IC50 [24]: 19.4 µM | microsomal CLint [25]: 7.9 µL/min/mg | fraction unbound [26]: 0.043 | BPR [27]: 17.4% | half-life [28]: 3.95 h | fraction unbound [29]: 0.21 | half-life [30]: 5.5 h
